“And” between values parts separate entries of the source, which are not always exact repeats. Identical values can stand only once.
Experiments:
CYP3A4 = conditions: cited from earlier work
[1] = in vivo; cited from earlier work
[2] = system: ADP-induced platelet aggregation; conditions: 75 mg CLP daily
[3] = cited from earlier work
[4] = Clinical pharmacokinetics of CLP and its metabolites in plasma; format: in vivo, patients (human)
Outline: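 Caucasian patients scheduled for PCI or coronarography got 75 mg daily for 7 days, fasting. On day 7, plasma was sampled at 0.5, 1, 2, 3, 4, 6, 12 and 24 h (44 patients) or at 0.5 and 2 h only (38). Plasma was spiked with piroxicam, acetonitrile-precipitated, filtered, dried and reconstituted for HPLC–MS/MS. Quantifiable ranges were parent 0.25–5, derivatized thiol metabolites 0.25–50 and main metabolite 50–10,000 ng/mL. Tmax was taken directly from measured concentrations.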

platelet aggregation = conditions: cited from earlier work

COC(=O)[C@H](c1ccccc1Cl)N1CCC2SC(=O)C=C2C1 (stereo partly drawn) [2-oxo-CLP]
share of 2-oxo-CLP transformed into the thiol entities by CYP3A4 (CYP3A4): ~40% and 39.8%

COC(=O)[C@H](c1ccccc1Cl)N1CCc2sccc2C1 [CLP, Clopidogrel]
share of absorbed drug undergoing bioactivation pathway to thiol metabolite [1]: Approximately 15%
median AUCagr for wt/wt genotype versus heterozygotes ([2]; samples 2–3 h after administration, p = 0.484): lower
classification of patients by response to CLP ([2]; threshold for CLP resistance AUCagr above 486 AU*min): Almost all studied patients were classified as responders
patients treated with CLP who respond poorly to the drug [3]: 5–50%
Tmax ([4]; human, plasma, oral, 75 mg): 1 h

O=C(O)[C@H](c1ccccc1Cl)N1CCc2sccc2C1 [CLPM]
time after CLP administration up to which concentrations were quantifiable ([4]; patients, 75 mg CLP daily, day 7, plasma): up to 24 h

COC(=O)[C@H](c1ccccc1Cl)N1CCC(S)/C(=C\C(=O)O)C1 (stereo partly drawn) [H3]
antiaggregation properties (platelet aggregation): only H4 exhibits antiaggregation properties

COC(=O)C(c1ccccc1Cl)N1CCC(S)C(=CC(=O)O)C1 (stereo not drawn) [H4]
antiaggregation properties (platelet aggregation): exhibits antiaggregation properties
